Experiment [1] has as its system HUVEC. Kind of experiment: Effect on HINT3 gene expression in serum-starved HUVEC after 6 hrs by microarray analysis relative to control. Format: functional, Homo sapiens. Summed up: (§1)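 Confluent, serum-starved HUVEC (pooled from 3–5 donors, passage ≤4) treated with 2 μM compound or vehicle with 2.5% FBS for 6 h or 24 h. Total RNA hybridized to Illumina Human-HT12 arrays. Data were background-corrected, vst-transformed and rsn-normalized. Hits called by moderated paired t-test versus DMSO-treated cells, p < 0.05 and log2 fold change >|0.5|.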

For experiment [2], the system named is HUVEC. Kind of experiment: Effect on KIF22 gene expression in serum-starved HUVEC after 24 hrs by microarray analysis relative to control. Format: functional, Homo sapiens. Summed up:
as §1

Experiment [3] relates to HUVEC. The experiment can be described thus: Effect on MMP1 gene expression in serum-starved HUVEC after 24 hrs by microarray analysis relative to control. Format: functional, Homo sapiens. Summed up:
(§2)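 Serum-starved confluent HUVEC (pooled from 3–5 donors, passage ≤4) were treated with 2 μM compound or vehicle in 2.5% FBS for 6 h or 24 h, and total RNA was isolated. Hybridization was on Illumina Human-HT12. Data were processed with bgAdjust, vst and rsn normalization. Changes versus DMSO were called by moderated paired t-test at p < 0.05 and |log2 fold change| > 0.5.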

Experiment [4] concerns HUVEC. The experiment can be described thus: Effect on MIR181A2HG gene expression in serum-starved HUVEC after 6 hrs by microarray analysis relative to control. Format: functional, Homo sapiens. Summed up: as §2
Experiment [5] has as its system HUVEC. The experiment can be described thus: Effect on SND1-IT1 gene expression in serum-starved HUVEC after 24 hrs by microarray analysis relative to control. Format: functional, Homo sapiens.
In experiment [6] the test system is HUVEC. The experiment can be described thus: Effect on TAOK1 gene expression in serum-starved HUVEC after 24 hrs by microarray analysis relative to control. Format: functional, Homo sapiens.
Experiment [7] deals with HUVEC. The experiment can be described thus: Effect on ACLY gene expression in serum-starved HUVEC after 6 hrs by microarray analysis relative to control. Format: functional, Homo sapiens. Summed up:
(§3)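 Serum-starved confluent HUVEC treated with 2 μM compound or DMSO in 2.5% FBS for 6 h or 24 h; RNA hybridized to Illumina Human-HT12 arrays. Data background-corrected, vst-transformed and rsn-normalized. Differential probes called by moderated paired t-test (limma) at p < 0.05 and log2 fold change >|0.5| vs DMSO.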

The test system of experiment [8] is HUVEC. The experiment can be described thus: Effect on ALDOC gene expression in serum-starved HUVEC after 6 hrs by microarray analysis relative to control. Format: functional, Homo sapiens. Summed up: as §3
In experiment [9] the test system is HUVEC. Kind of experiment: Effect on CDC25C gene expression in serum-starved HUVEC after 6 hrs by microarray analysis relative to control. Format: functional, Homo sapiens. Summed up:
(§4)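 Confluent serum-starved HUVEC (primary, pooled from 3–5 donors, passage ≤4) treated with 2 μM compound or DMSO vehicle in 2.5% FBS for 6 h or 24 h. Total RNA hybridized to Illumina Human-HT12 arrays, background-corrected, vst-transformed and rsn-normalized. Differential expression versus DMSO by moderated paired t-test (p < 0.05, |log2 fold change| > 0.5).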

Experiment [10] has as its system HUVEC. The experiment can be described thus: Effect on FDPS gene expression in serum-starved HUVEC after 6 hrs by microarray analysis relative to control. Format: functional, Homo sapiens. A digest of the protocol: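 Serum-starved confluent HUVEC (primary, pooled from 3–5 donors, passage ≤4) treated with 2 μM test compound or DMSO vehicle (working dilutions ≤0.1% v/v) in presence of 2.5% FBS for 6 h or 24 h; total RNA hybridized to Illumina Human-HT12 arrays; background correction, vst, rsn normalization; moderated paired t-test versus DMSO, thresholds p < 0.05 and log2 fold change >|0.5|.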

Experiment [11] concerns HUVEC. Kind of experiment: Effect on KIF11 gene expression in serum-starved HUVEC after 6 hrs by microarray analysis relative to control. Format: functional, Homo sapiens. A digest of the protocol: as §1
The subject of experiment [12] is HUVEC. Kind of experiment: Effect on KIFC1 gene expression in serum-starved HUVEC after 6 hrs by microarray analysis relative to control. Format: functional, Homo sapiens. Summed up: as §2
For experiment [13], the system named is HUVEC. The experiment can be described thus: Effect on LMNB2 gene expression in serum-starved HUVEC after 6 hrs by microarray analysis relative to control. Format: functional, Homo sapiens. Summed up:
as §2

For experiment [14], the system named is HUVEC. Kind of experiment: Effect on LPIN1 gene expression in serum-starved HUVEC after 6 hrs by microarray analysis relative to control. Format: functional, Homo sapiens.
Experiment [15] deals with HUVEC. Kind of experiment: Effect on LSS gene expression in serum-starved HUVEC after 6 hrs by microarray analysis relative to control. Format: functional, Homo sapiens.
Experiment [16] deals with HUVEC. Kind of experiment: Effect on MVD gene expression in serum-starved HUVEC after 6 hrs by microarray analysis relative to control. Format: functional, Homo sapiens. Summed up:
as §2

Experiment [17] relates to HUVEC. Kind of experiment: Effect on RNU1-28P gene expression in serum-starved HUVEC after 6 hrs by microarray analysis relative to control. Format: functional, Homo sapiens.
Experiment [18] deals with HUVEC. Kind of experiment: Effect on SCD gene expression in serum-starved HUVEC after 6 hrs by microarray analysis relative to control. Format: functional, Homo sapiens.
Experiment [19] has as its system HUVEC. Kind of experiment: Effect on SMC4 gene expression in serum-starved HUVEC after 6 hrs by microarray analysis relative to control. Format: functional, Homo sapiens.
The subject of experiment [20] is HUVEC. The experiment can be described thus: Effect on TRIP13 gene expression in serum-starved HUVEC after 6 hrs by microarray analysis relative to control. Format: functional, Homo sapiens.
Experiment [21] relates to HUVEC. The experiment can be described thus: Effect on TUBB4B gene expression in serum-starved HUVEC after 6 hrs by microarray analysis relative to control. Format: functional, Homo sapiens.
The subject of experiment [22] is HUVEC. Kind of experiment: Effect on ZWINT gene expression in serum-starved HUVEC after 6 hrs by microarray analysis relative to control. Format: functional, Homo sapiens. Summed up:
as §2

The test system of experiment [23] is HUVEC. The experiment can be described thus: Effect on ASPM gene expression in serum-starved HUVEC after 24 hrs by microarray analysis relative to control. Format: functional, Homo sapiens. Summed up:
as §3

Experiment [24] deals with HUVEC. The experiment can be described thus: Effect on CALD1 gene expression in serum-starved HUVEC after 24 hrs by microarray analysis relative to control. Format: functional, Homo sapiens. Summed up: as §3
Experiment [25] relates to HUVEC. The experiment can be described thus: Effect on ERAP2 gene expression in serum-starved HUVEC after 24 hrs by microarray analysis relative to control. Format: functional, Homo sapiens. Summed up:
as §1

The test system of experiment [26] is HUVEC. Kind of experiment: Effect on FEN1 gene expression in serum-starved HUVEC after 24 hrs by microarray analysis relative to control. Format: functional, Homo sapiens. Summed up: as §4
Experiment [27] concerns HUVEC. Kind of experiment: Effect on HLA-DMA gene expression in serum-starved HUVEC after 24 hrs by microarray analysis relative to control. Format: functional, Homo sapiens.
The subject of experiment [28] is HUVEC. The experiment can be described thus: Effect on HLA-DRB4 gene expression in serum-starved HUVEC after 24 hrs by microarray analysis relative to control. Format: functional, Homo sapiens.
Experiment [29] relates to HUVEC. The experiment can be described thus: Effect on KIFC1 gene expression in serum-starved HUVEC after 24 hrs by microarray analysis relative to control. Format: functional, Homo sapiens. A digest of the protocol:
as §2

Experiment [30] has as its system HUVEC. The experiment can be described thus: Effect on MYLIP gene expression in serum-starved HUVEC after 24 hrs by microarray analysis relative to control. Format: functional, Homo sapiens. A digest of the protocol:
as §2

In experiment [31] the test system is HUVEC. Kind of experiment: Effect on PALD1 gene expression in serum-starved HUVEC after 24 hrs by microarray analysis relative to control. Format: functional, Homo sapiens. A digest of the protocol:
as §2

The subject of experiment [32] is HUVEC. Kind of experiment: Effect on RNA5S9 gene expression in serum-starved HUVEC after 24 hrs by microarray analysis relative to control. Format: functional, Homo sapiens.
In experiment [33] the test system is HUVEC. The experiment can be described thus: Effect on TM4SF18 gene expression in serum-starved HUVEC after 24 hrs by microarray analysis relative to control. Format: functional, Homo sapiens.
Experiment [34] deals with HUVEC. Kind of experiment: Effect on TM7SF2 gene expression in serum-starved HUVEC after 24 hrs by microarray analysis relative to control. Format: functional, Homo sapiens.
Experiment [35] is described as follows: Upregulation of HMGCS1 gene expression in serum-starved HUVEC at 2 uM after 24 hrs by qRT-PCR analysis. The conditions noted are these: Homo sapiens. Format: functional, cell-based. Background: Real-time PCR tracks product formation cycle by cycle.
Experiment [36] deals with HUVEC. The experiment can be described thus: Effect on MAP1B gene expression in serum-starved HUVEC after 6 hrs by microarray analysis relative to control. Format: functional, Homo sapiens. A digest of the protocol: as §2
Experiment [37] deals with HUVEC. Kind of experiment: Effect on CKS2 gene expression in serum-starved HUVEC after 24 hrs by microarray analysis relative to control. Format: functional, Homo sapiens. A digest of the protocol: as §1
Experiment [38] deals with HUVEC. Kind of experiment: Effect on RHOB gene expression in serum-starved HUVEC after 6 hrs by microarray analysis relative to control. Format: functional, Homo sapiens.

Structures are written as SMILES. Calls of active or inactive are those of the source.

As for `COc1ccc(Cn2nc(-c3ccccc3)c3cc(Nc4ccc(N5CCN(C)CC5)cc4)nc(N4CCNCC4)c32)cc1`, the log2FC is reported as -0.0444 in the experiment with HUVEC [1]; -0.5297 in the experiment on HUVEC [2]; -0.646 with HUVEC [3]; -0.0835 in the experiment with HUVEC [4]; 0.603 in the experiment with HUVEC [5]; 0.6142 with HUVEC [6].
As to `COc1ccc(Cn2nc(-c3ccccc3)c3cc(Nc4ccc(N5CCN(C)CC5)cc4)nc(N4CCN(C)CC4)c32)cc1`, the “fold change (FC)” value with HUVEC [7] is recorded as 0.4312; in the experiment on HUVEC [8], 0.067; in the experiment with HUVEC [9] it was -0.0013; in the experiment on HUVEC [10], -0.059; in the experiment with HUVEC [11] it was 0.073; in the experiment with HUVEC [12], -0.2068. Also, the “fold change (FC)” value is given as 0.1414 in the experiment on HUVEC [13]; 0.2925 in the experiment on HUVEC [14]; 0.4912 in the experiment on HUVEC [15]; 0.3962 in the experiment with HUVEC [16]; 0.0208 in the experiment on HUVEC [19]; -0.206 with HUVEC [21]. Further, the “fold change (FC)” value with HUVEC [26] is recorded as -0.6; in the experiment on HUVEC [27] it was -0.8514. Moreover, the log2FC is recorded as -0.7994 in the experiment on HUVEC [17]; 0.7444 with HUVEC [18]; -0.1432 in the experiment on HUVEC [20]; -0.3223 in the experiment with HUVEC [22]; -0.6736 with HUVEC [23]; 0.0259 in the experiment with HUVEC [24]. The log2FC in the experiment with HUVEC [25] is on record as 0.0121; in the experiment on HUVEC [28] it was -0.7509; in the experiment with HUVEC [29], -0.6872; with HUVEC [3], 0.5814; with HUVEC [30], -0.2675; in the experiment on HUVEC [31], 0.5892. For the same compound, the log2FC is given as 0.0013 in the experiment on HUVEC [32], 0.5978 in the experiment on HUVEC [33] and 1.5761 with HUVEC [34]. Besides, in experiment [35], the outcome was Active.
For the compound `COc1ccc(Cn2nc(-c3ccccc3)c3cc(Cl)nc(N4CCNCC4)c32)cc1`, the “fold change (FC)” value with HUVEC [12] was 0.0022; in the experiment on HUVEC [36], 0.5859. The log2FC is listed as 0.1395 in the experiment with HUVEC [22]; -0.5316 with HUVEC [23]; 0.263 with HUVEC [24]; 0.2703 in the experiment on HUVEC [25]; -0.5682 in the experiment with HUVEC [29]; -0.5724 in the experiment on HUVEC [37]. In addition, in the experiment with HUVEC [38], the log2FC is -0.225.

The record behind these values is ChEMBL document CHEMBL3856209, “Novel pyrazolopyridine derivatives as potential angiogenesis inhibitors: Synthesis, biological evaluation and transcriptome-based mechanistic analysis” (Eur J Med Chem, 2016).
